Compound activity: PubChem BioAssay, several laboratories
The list is not random: actives were taken first. Their share in the collection is about 1.7%.
TPT1 inhibitor: Candida albicans TPT1 enzyme inhibitors, primary screen, biochemical, fluorescence polarization; tRNA 2'-phosphotransferase TPT1 (Candida albicans SC5314); recombinant caTPT1, FP RNA substrate dephosphorylation; inhibition, % at 5 µM; actives 0.81% (n = 300,000); AID 1962, 2009;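 active = inhibition above the mean of all tested compounds plus 3 SD, set per screening campaign, cut at about 24% in these data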
Rpn11 inh: Rpn11 (PSMD14) deubiquitinase inhibitors, primary screen, biochemical, fluorescence polarization, uHTS | 26S proteasome non-ATPase regulatory subunit 14 (Homo sapiens), O00487 | human 26S proteasome, Ub4-pepOG fluorescence polarization; 20S core pre-blocked with epoxomicin | calls only at 20 µM | actives 0.59% (n = 360,000) | AID 588493, 2011;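 active = inhibition at 20 µM, scaled to each plate's controls, above about 33%, limit read from the data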
IDE inh: human IDE inhibitors in live cells, primary screen, fluorescence polarization, HEK cells, FAbetaB substrate | Insulin-degrading enzyme (Homo sapiens), P14735 | FAbetaB cleavage | inhibition, % at 5.59 µM | actives 0.41% (n = 320,000) | AID 434962, 2010;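 active = percent inhibition above the average of all tested compounds plus 3 SD, set per screening campaign, cut at about 16% in these data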;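 also: IDE supplied by intact live HEK cells; FP after avidin binding of uncleaved biotin substrate so inhibition keeps polarization high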
Target sequence (P14735 whole entry, looked up): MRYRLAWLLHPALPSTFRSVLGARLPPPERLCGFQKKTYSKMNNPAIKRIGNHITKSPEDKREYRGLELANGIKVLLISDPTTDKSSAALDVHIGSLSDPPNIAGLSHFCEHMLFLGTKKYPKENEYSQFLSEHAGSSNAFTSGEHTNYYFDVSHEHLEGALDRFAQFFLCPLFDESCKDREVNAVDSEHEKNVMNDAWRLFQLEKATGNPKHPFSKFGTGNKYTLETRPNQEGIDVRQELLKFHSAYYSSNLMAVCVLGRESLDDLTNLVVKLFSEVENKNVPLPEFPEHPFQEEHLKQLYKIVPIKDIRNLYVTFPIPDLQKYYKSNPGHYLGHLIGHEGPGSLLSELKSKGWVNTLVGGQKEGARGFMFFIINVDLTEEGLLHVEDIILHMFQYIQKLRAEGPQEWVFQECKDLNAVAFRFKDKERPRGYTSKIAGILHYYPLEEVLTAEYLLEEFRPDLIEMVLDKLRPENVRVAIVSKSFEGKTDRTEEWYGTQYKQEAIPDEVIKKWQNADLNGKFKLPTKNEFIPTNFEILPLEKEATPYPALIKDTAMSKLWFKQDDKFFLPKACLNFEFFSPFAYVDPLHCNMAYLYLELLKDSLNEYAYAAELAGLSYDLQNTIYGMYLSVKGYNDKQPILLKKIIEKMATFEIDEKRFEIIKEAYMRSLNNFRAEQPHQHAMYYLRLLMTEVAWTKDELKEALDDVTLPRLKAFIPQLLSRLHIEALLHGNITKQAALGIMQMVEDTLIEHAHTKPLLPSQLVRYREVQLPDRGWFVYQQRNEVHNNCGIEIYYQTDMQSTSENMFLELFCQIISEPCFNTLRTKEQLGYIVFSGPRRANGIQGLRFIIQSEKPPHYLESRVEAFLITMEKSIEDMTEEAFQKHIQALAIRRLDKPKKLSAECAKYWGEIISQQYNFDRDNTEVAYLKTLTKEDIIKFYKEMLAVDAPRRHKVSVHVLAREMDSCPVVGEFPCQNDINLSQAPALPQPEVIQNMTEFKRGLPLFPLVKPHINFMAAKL
HNF4A DNA FP: change in binding of human HNF4A to DNA, primary screen, biochemical, fluorescence polarization, FITC-DNA | activity change, % at 10 µM | Hepatocyte nuclear factor 4-alpha (Homo sapiens), P41235 | 1 h | AID 1224865, 2016 | actives 0.3% (n = 360,000); in the data active = activity change above about 30%, passing the limit was not always enough
CSN deneddyl inh: inhibitors of CSN-mediated cullin deneddylation, primary screen, biochemical, fluorescence polarization, uHTS. Purified CSN, SCF-Nedd8-OG deneddylation. inhibition, % at 12.5 µM. actives 0.38% (n = 360,000). AID 651999, 2013;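 active = pattern-corrected inhibition above about 35%, with an unprinted fluorescence ratio check between 0.5 and 1.5, limit read from the data, passing the limit was not always enough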
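Assay system: Purified human Csn5 enzyme expressed in HEK293T cells | Amount: Enzyme 0.24 nM | Measured by: Fluorescence polarization readout | Medium: Tris/NaCl/DTT buffer, pH 7.5 | Compound dosing: One concentration, 12.5 µM, 0.25% DMSO | Times: 90 min incubation of compound, enzyme and substrate at room temperature | Control set: no-enzyme wells high, enzyme-with-substrate wells low | Read-out: % inhibition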
IDE cell activ: human IDE activators in live cells, primary screen, fluorescence polarization, HEK cells, FAbeta-B substrate; Insulin-degrading enzyme (Homo sapiens), P14735; FAbeta-B cleavage; 0% vehicle, 100% cell-free pure enzyme wells; activation, % at 5.96 µM; actives 0.073% (n = 340,000); AID 493087, 2011;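 active = activation above the mean of all tested compounds plus 3 SD, set per screening campaign, cut at about 17% in these data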
A number is an active result; - = inactive; . = no result shown; + = active, no number.

SMILES | TPT1 inhibitor | Rpn11 inh | IDE inh | HNF4A DNA FP | CSN deneddyl inh | IDE cell activ
CCCCCCCNC(=O)C1(CC2CC(c3cccc(Br)c3)=NO2)CCN(C(=O)Cc2ccc(F)cc2)CC1 (configuration not stated) | - | - | - | - | - | -
COC(=O)N/N=C(\CCC(=O)O)c1cccs1 | - | - | - | - | 90 | -
CCCCn1nc2cc(C(=O)NCCCCc3ccccc3)ccc2c1OCC | - | - | - | - | - | 20.6
CNS(=O)(=O)c1ccc(NC(=O)c2cnn3c(C(F)F)cc(-c4ccccc4)nc23)cc1 | - | - | - | - | 71.8 | -
CC(C)CNC(=O)COC(=O)c1c2c(nc3ccccc13)/C(=C\c1cccs1)CC2 | . | - | . | - | - | -
CC(C)(C)N1C(=O)Cc2c1nc(N)c1c(N)nc(N3CCCCC3CO)c(C#N)c21 (configuration not stated) | - | - | - | - | 53.3 | -
COc1ccc(CC(=O)NNS(=O)(=O)c2cccc([N+](=O)[O-])c2)cc1OC | - | - | - | - | - | -
CSC1=C(C#N)C(c2ccncc2)C(C(=O)Nc2ccccc2)=C(C)N1 (configuration not stated) | - | - | - | - | 93 | -
CCCCCCNc1ccc(C(=O)OCC)cc1 | . | - | . | - | 124 | .
COc1ccc(-c2n(CC(=O)OC3CC(C)CCC3C(C)C)c3ccccc3[n+]2C)cc1 (configuration not stated) | . | - | . | - | - | -
O=c1oc2ccc(Cl)cc2nc1/C=C(\O)c1cccs1 | - | - | - | 54 | - | -
O=C(CSc1nnc(CNC(=O)c2ccccc2F)o1)NCc1ccco1 | - | - | - | - | 39.8 | -
Nc1ccc(-c2c3ccc(=O)cc-3oc3cc(O)ccc23)cc1C(=O)O | - | - | 16.7 | - | - | 47.4
Cc1cccc(C)c1NC(=O)C1c2ccccc2Oc2ccccc21 | - | - | - | - | - | -
COC(=O)c1sccc1-n1cccc1C(=O)C(=O)N1CCOCC1 | - | - | - | 40 | - | -
CCOC(=O)c1c(NC(=O)CSc2ncnc3ccccc23)sc(C(C)=O)c1C | - | - | - | - | - | -
FC(F)(F)c1cc(CCN2CCNC[C@@H]2CC2CCCCC2)cc(C(F)(F)F)c1 | . | - | - | - | - | 23
CC(NC(=O)C12CC3CC(CC(C3)C1)C2)C(=O)N/N=C/C1=C(N2CCOCC2)C(=C\c2cccc([N+](=O)[O-])c2)/CC1 (configuration not stated) | - | - | - | - | - | -
COc1cc(C2/C(=C(\O)c3ccc4c(c3)CC(C)O4)C(=O)C(=O)N2CCN2CCOCC2)cc(OC)c1OC (configuration not stated) | - | - | - | - | - | -
CCCCCCCCCCCCCCCC[n+]1ccccc1 | . | + | . | - | - | -
Cc1noc(C)c1COc1ccccc1C(=O)NCc1ccccc1Cl | - | - | - | - | - | -
O=S(=O)(c1cnc[nH]1)N1CCc2ccccc21 | - | . | - | - | 73.1 | -
COc1ccc(CNC(=O)CN(c2cccc([N+](=O)[O-])c2)S(C)(=O)=O)cc1 | - | - | - | - | - | -
O=C(Nc1c(Cl)cccc1Cl)Oc1cccc2cccnc12 | . | + | . | - | - | .
O=C(c1cccn2c(=O)c3ccccc3nc12)N1CCN(Cc2ccc3c(c2)OCO3)CC1 | - | - | - | - | - | -
SMILES | TPT1 inhibitor | Rpn11 inh | IDE inh | HNF4A DNA FP | CSN deneddyl inh | IDE cell activ
CCN1/C(=C/c2ccc3ccccc3[n+]2CC)C=Cc2ccccc21 | - | - | - | 44 | - | -
N#Cc1ccc(-c2ccc(F)cc2)nc1SCC(=O)Nc1sc2c(c1C#N)CCC2 | 26 | - | - | - | - | -
CCOC(=O)C1CCN(C(c2cc3ccc(C)c(C)c3[nH]c2=O)c2nnnn2C2CCCCC2)CC1 (configuration not stated) | - | + | - | - | - | -
CCOC(=O)C1=C(O)/C(=C/c2ccc(-c3ccccc3C(=O)O)o2)SC1=Nc1ccc(C)cc1 | . | . | . | 58.1 | 50.2 | -
O=C(NCc1ccco1)c1cccc2c1C(=O)c1ccc(N3CCCC3)cc1S2(=O)=O | . | . | - | 52.0 | - | -
CCCCNC(=O)c1ccc2c(OCC)n(CCCC)nc2c1 | - | - | - | - | - | -
COc1ccc(C2(C)NC(=O)N(CC(=O)Nc3ccc(-c4nc5ccc(C)cc5s4)cc3)C2=O)cc1 (configuration not stated) | - | - | - | - | - | .
Oc1nc(Nc2cccc(Cl)c2)sc1/C=C1\C=Nc2ccccc21 | - | - | - | - | - | -
CCOC(=O)C1=C(C)N=c2s/c(=C\c3ccc(OC(C)=O)cc3)c(=O)n2C1/C=C/c1ccccc1 (configuration not stated) | - | - | - | 36.5 | - | -
Oc1c(CN2CCc3ccccc3C2)cc(Cl)c2cccnc12 | - | + | - | - | - | -
CCOC(=O)CC1=C(C(=O)OCC)C(c2ccc(C)o2)C(C#N)=C(N)O1 (configuration not stated) | - | - | - | - | - | -
CCCCCCCCCCCCCCCC[n+]1ccc(/C=N/O)cc1 | - | + | - | 39.8 | - | -
CC(=O)C1=C(C)N(CC2CC2)C(=O)N[C@H]1c1ccccc1 | - | - | - | - | - | -
CN(Cc1ccccc1)S(=O)(=O)c1ccc(Cl)nc1 | - | - | - | - | 40 | -
CCCCOC(=O)Nc1nnc(CCc2ccccc2)s1 | - | - | - | - | - | -
Cc1[nH]c2ccccc2c1C(=O)C(=O)NCCc1c[nH]c2ccccc12 | - | - | - | - | - | -
Cc1cccc(NC(=O)CN2C(=O)NC(C)(c3ccc4ccccc4c3)C2=O)n1 (configuration not stated) | - | - | - | - | - | -
COc1ccc(C2=NS(=O)(=O)N(C)C(C(=O)N(C)Cc3ccccc3)=C2)cc1OC | - | - | - | - | - | -
NC[C@H](Cc1ccccc1)NCCCCC1CCCCC1 | . | - | - | - | - | -
CCc1cc(C(=O)OC)c(NC(=O)CC2Nc3cc(C)c(C)cc3NC2=O)s1 (configuration not stated) | - | . | - | 61 | - | -
CCOc1ccc(C(=O)Nc2ccc(NC(=O)c3ccco3)c(Cl)c2)cc1Cl | - | - | - | - | - | -
CCCCCc1ccc(OCCC[n+]2ccccc2)c(CCCCC)c1 | - | - | - | - | - | -
COc1ccc2ccccc2c1C(O)c1nccn1C (configuration not stated) | - | - | - | - | - | 21
COc1ccc([C@H]2C[C@H](n3cc(COC(=O)c4ccccc4)nn3)[C@@H](O)CN2C(=O)C2CCCCC2)cc1 | . | - | . | - | - | .
COc1ccc(OCCNc2cc(N3CCCCC3)ccc2[N+](=O)[O-])cc1 | - | - | - | - | - | -
